ChEMBL document CHEMBL1154223, “Oxygenated lignans from the fruits of Schisandra arisanensis” (2009)

What was measured:
Assay type in all cases: functional
[1] = system: PBMC; test: Inhibition of 5 ug/ml PHA-stimulated human PBMC proliferation assessed as [3H]thymidine uptake at 100 uM after 3 days by scintillation counting
Outline: (§1)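 Human PBMC at 2 × 10^6 cells/mL were plated with or without PHA and exposed to test compound at 100 µM. Cultures were kept at 37 °C in humidified 5% CO2-air for 3 days, then pulsed with tritiated thymidine at 1 µCi/well for 16 h. Cells were harvested onto glass fiber filters, and radioactivity was counted by scintillation. Results are given as % inhibition.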

[2] = system: PBMC; test: Inhibition of human PBMC proliferation assessed as [3H]thymidine uptake at 100 uM after 3 days by scintillation counting; outline: as §1
[3] = system: PBMC; test: Inhibition of 0.2 ug/ml PHA-stimulated human PBMC proliferation assessed as [3H]thymidine uptake at 100 uM after 3 days by scintillation counting; outline: as §1
[4] = system: PBMC; test: Inhibition of human PBMC proliferation assessed as [3H]thymidine uptake at 5 uM after 3 days by scintillation counting
[5] = system: PBMC; test: Inhibition of 5 ug/ml PHA-stimulated human PBMC proliferation assessed as [3H]thymidine uptake at 5 uM after 3 days by scintillation counting

Row | SMILES | inhibition (INH) [1] | inhibition at 100 µM [2] | inhibition (INH) [3] | inhibition at 5 µM [4] | inhibition (INH) [5]
1 | COc1cc([C@@H]2c3cc(OC)c(OC)cc3C(=O)[C@@H](C)[C@H]2C)ccc1O | 95.6% | 61% | 82.7% |  | 
2 | COc1cc([C@@H]2c3cc(OC)c(O)cc3C(=O)[C@@H](C)[C@H]2C)ccc1O [ARISANTETRALONE A] | 91.9% | 59.7% | 78.1% |  | 
3 | COc1cc2c(c(O)c1OC)-c1c(cc(O)c(OC)c1OC)C[C@@H](C)[C@@H](C)C2 [ARISANSCHININ G] | 92.5% | 54.7% | 76.3% |  | 
4 | COc1cc2c(c(O)c1OC)-c1c(cc(O)c(OC)c1OC)C[C@H](C)[C@H](C)C2 [ARISANSCHININ F] | 92.9% | 58.5% | 81.7% |  | 
5 | COc1cc2c(cc1O)C(=O)[C@H](C)[C@@H](C)[C@@H]2c1ccc(OC)c(OC)c1 [ARISANTETRALONE D] | 83.9% | 34.1% | 70.1% |  | 
6 | C/C=C(/C)C(=O)O[C@H]1c2cc(OC)c(OC)c(OC)c2-c2c(cc(O)c(OC)c2OC)C[C@@H](C)[C@@]1(C)O | 44.3% | 44.5% | 67% |  | 
7 | COc1cc(C[C@@H](C)[C@@H](C)Cc2cc(O)c(OC)c(OC)c2)cc(O)c1OC [PREGOMISIN] | 95.6% | 63.9% | 83% |  | 
8 | C/C=C(/C)C(=O)O[C@H]1c2cc3c(c(OC)c2-c2c(cc(OC)c(OC)c2O)C[C@H](C)[C@]1(C)O)OCO3 | 14.6% | 12.7% | 16.4% |  | 
9 | CC=C(C)C(=O)O[C@H]1c2cc3c(c(OC)c2-c2c(cc(OC)c(OC)c2OC)C[C@H](C)[C@]1(C)O)OCO3 | 58.9% | 36.1% | 75.2% |  | 
10 | COc1cc([C@@H]2c3cc(O)c(OC)cc3C(=O)[C@@H](C)[C@H]2C)ccc1O [ARISANTETRALONE B] | 90.8% | 56.9% | 75.3% |  | 
11 | COc1cc2c(cc1O)C(=O)[C@@H](C)[C@@H](C)[C@@H]2c1ccc(OC)c(OC)c1 [ARISANTETRALONE C] | 89.3% | 54.1% | 76.3% |  | 
12 | C/C=C/C[C@@H](C)[C@@H](O)[C@H]1C(=O)N[C@@H](CC)C(=O)N(C)CC(=O)N(C)[C@@H](CC(C)C)C(=O)N[C@@H](C(C)C)C(=O)N(C)[C@@H](CC(C)C)C(=O)N[C@@H](C)C(=O)N[C@H](C)C(=O)N(C)[C@@H](CC(C)C)C(=O)N(C)[C@@H](CC(C)C)C(=O)N(C)[C@@H](C(C)C)C(=O)N1C [CYCLOSPORINE] |  |  |  | 25.5% | 89.9%
13 | COc1cc2c(c(O)c1OC)-c1c(cc(OC)c(OC)c1OC)C[C@@H](C)[C@@H](C)C2 [SCHISANHENOL] | 76% | 60.8% | 80.1% |  | 
14 | C/C=C(/C)C(=O)O[C@H]1c2cc(OC)c(OC)c(O)c2-c2c(cc3c(c2OC)OCO3)C[C@@H](C)[C@@]1(C)O | 66.6% | 47% | 74% |  | 
15 | COc1cc2c(c(OC)c1OC)-c1c(cc3c(c1OC)OCO3)[C@H](OC(=O)c1ccccc1)[C@@](C)(O)[C@@H](C)C2 [GOMISIN G] | 88.6% | 46.2% | 75.8% |  | 
